For series [1], the system named is Mus musculus. Put plainly: Toxicity in nude mouse xenografted with human A431 cells assessed as weight loss at 200 mg/kg/day, po qd after 12 days. Format: organism-based, A-431. As to conditions: in vivo, 288 h. Details: route oral. In a few lines: (§1)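 A431 xenograft; dosing began once tumours reached 50–150 mm³. Mice randomized, n = 6/group, given test agent, gefitinib reference or vehicle by oral gavage once daily at 200 mg/kg/day. Body weight and tumour volume recorded twice weekly; mortality and weight loss noted over treatment (tumour mass read on days 0, 4, 7, 10, 12).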

For series [2], the system named is Mus musculus. Put plainly: Toxicity in nude mouse xenografted with human A431 cells assessed as mortality at 200 mg/kg/day, po qd after 12 days. Details: route oral. The note with it: in vivo, 288 h. Format: organism-based, A-431. In outline: as §1
Series [3] addresses T1, Epidermal growth factor receptor (Homo sapiens, UniProt P00533). As to the kind of experiment: Ratio of IC50 for wild type EGFR in human A431 cells to IC50 for wild type EGFR (unknown origin). Format: cell-based. The note with it: A-431.
Series [4] has as its target T1, Epidermal growth factor receptor. Put plainly: Inhibition of wild type EGFR (unknown origin) incubated for 5 mins prior to ATP addition measured after 30 mins by HTRF method.
The test system of series [5] is Epidermal growth factor receptor (Homo sapiens), P00533 [T790M]. As to the kind of experiment: Inhibition of EGFR T790M mutant (unknown origin) incubated for 5 mins prior to ATP addition measured after 30 mins by HTRF method. Format: protein assay.
The next series deals with Cytochrome P450 3A4 (Homo sapiens, UniProt P08684). Put plainly: Inhibition of human recombinant CYP3A4 after 20 mins by LC/MS/MS analysis. In kind it is ADME.
The target in a further series is Cytochrome P450 2C9 (Homo sapiens, UniProt P11712). Put plainly: Inhibition of human recombinant CYP2C9 after 20 mins by LC/MS/MS analysis. Format: ADME.
The target in another series is Cytochrome P450 2D6 (Homo sapiens, UniProt P10635). Put plainly: Inhibition of human recombinant CYP2D6 after 20 mins by LC/MS/MS analysis. In kind it is ADME.
For another series, the target named is T2, Cytochrome P450 1A2 (Homo sapiens, UniProt P05177).
T2 sequence (P05177 whole entry): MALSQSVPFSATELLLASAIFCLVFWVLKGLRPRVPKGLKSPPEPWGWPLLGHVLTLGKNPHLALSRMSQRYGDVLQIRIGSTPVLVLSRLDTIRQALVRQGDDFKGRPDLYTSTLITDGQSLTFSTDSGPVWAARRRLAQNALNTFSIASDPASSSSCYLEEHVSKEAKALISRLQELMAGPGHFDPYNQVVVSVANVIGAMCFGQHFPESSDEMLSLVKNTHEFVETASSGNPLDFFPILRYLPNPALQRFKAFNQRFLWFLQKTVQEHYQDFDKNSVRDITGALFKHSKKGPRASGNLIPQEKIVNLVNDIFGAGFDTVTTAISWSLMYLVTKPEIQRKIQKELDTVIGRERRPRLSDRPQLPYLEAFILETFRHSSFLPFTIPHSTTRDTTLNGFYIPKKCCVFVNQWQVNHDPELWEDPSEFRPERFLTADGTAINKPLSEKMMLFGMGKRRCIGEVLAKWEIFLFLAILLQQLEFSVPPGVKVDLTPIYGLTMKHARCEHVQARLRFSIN
Put plainly: Inhibition of human recombinant CYP1A2 after 20 mins by LC/MS/MS analysis. In kind it is ADME.

A further series deals with K562. Put plainly: Cytotoxicity against human K562 cells after 48 hrs by CellTiter-Glo assay. In kind it is functional, cell-based. As to conditions: K562, 48 h.
The subject of a further series is SW-620. As to the kind of experiment: Cytotoxicity against human SW620 cells after 48 hrs by CellTiter-Glo assay. Format: functional, cell-based. As to conditions: SW-620, 48 h.
A further series relates to A549. As to the kind of experiment: Cytotoxicity against human A549 cells after 48 hrs by CellTiter-Glo assay. Format: functional, cell-based. As to conditions: A549, 48 h.
For the next series, the system named is A-431. As to the kind of experiment: animal or person. The note with it: Mus musculus, A-431, 288 h, route oral, read-out: TGI. In kind it is functional, Homo sapiens.
Series [6] relates to Mus musculus. Put plainly: Oral bioavailability in BALB/c mouse at 10 mg/kg. In kind it is ADME, organism-based. As to conditions: in vivo. In a few lines:
(§2)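 Mice (12 per treatment group) received a single dose, either intravenously at 3 mg/kg or orally at 10 mg/kg. Plasma exposure was followed over 24 h to derive AUC(0–24 h) in μM·min, t1/2 and tmax in min, and Cmax in μM. Oral bioavailability (F%) was derived from the oral versus i.v. data.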

A short description of series [7]: Cmax in BALB/c mouse at 10 mg/kg, po. Format: ADME, organism-based. The arrangement: dose 10 mg/kg, route oral. The note with it: in vivo. In a few lines:
as §2

A short description of series [8]: Cmax in BALB/c mouse at 3 mg/kg, iv. In kind it is ADME, organism-based. The arrangement: dose 3 mg/kg, route intravenous. The note with it: in vivo. In a few lines:
as §2

The nature of series [9]: Tmax in BALB/c mouse at 10 mg/kg, po. Format: ADME, organism-based. As to conditions: in vivo. The arrangement: dose 10 mg/kg, route oral. In outline: as §2
Series [10] in a line: Tmax in BALB/c mouse at 3 mg/kg, iv. Format: ADME, organism-based. The arrangement: dose 3 mg/kg, route intravenous. As to conditions: in vivo. In outline: as §2
Series [11] is described as follows: Half life in BALB/c mouse at 10 mg/kg, po. In kind it is ADME, organism-based. Details: dose 10 mg/kg, route oral. The note with it: in vivo. In outline: as §2
The test system of series [12] is Mus musculus. As to the kind of experiment: AUC (0 to 24 hrs) in BALB/c mouse at 10 mg/kg, po. Format: ADME, organism-based, Plasma. Details: time < 24 hr, dose 10 mg/kg, route oral. The note with it: in vivo. In a few lines:
as §2

Series [13] is described as follows: Half life in BALB/c mouse at 3 mg/kg, iv. Format: ADME, organism-based. The note with it: in vivo. Details: dose 3 mg/kg, route intravenous. In outline: as §2
For series [14], the system named is Mus musculus. As to the kind of experiment: AUC (0 to 24 hrs) in BALB/c mouse at 3 mg/kg, iv. As to conditions: in vivo. Format: ADME, organism-based, Plasma. Details: time < 24 hr, dose 3 mg/kg, route intravenous. In outline:
as §2

Series [15] addresses Voltage-gated inwardly rectifying potassium channel KCNH2 (Homo sapiens, UniProt Q12809). As to the kind of experiment: Inhibition of human ERG channel by patch clamp assay.
The target of series [16] is T1, Epidermal growth factor receptor. As to conditions: A-431, at 1 µM.

pIC50: −log10 of the molar value. The source made the active and inactive calls. The rule behind the calls is not given here.

T1 sequence (P00533 whole entry): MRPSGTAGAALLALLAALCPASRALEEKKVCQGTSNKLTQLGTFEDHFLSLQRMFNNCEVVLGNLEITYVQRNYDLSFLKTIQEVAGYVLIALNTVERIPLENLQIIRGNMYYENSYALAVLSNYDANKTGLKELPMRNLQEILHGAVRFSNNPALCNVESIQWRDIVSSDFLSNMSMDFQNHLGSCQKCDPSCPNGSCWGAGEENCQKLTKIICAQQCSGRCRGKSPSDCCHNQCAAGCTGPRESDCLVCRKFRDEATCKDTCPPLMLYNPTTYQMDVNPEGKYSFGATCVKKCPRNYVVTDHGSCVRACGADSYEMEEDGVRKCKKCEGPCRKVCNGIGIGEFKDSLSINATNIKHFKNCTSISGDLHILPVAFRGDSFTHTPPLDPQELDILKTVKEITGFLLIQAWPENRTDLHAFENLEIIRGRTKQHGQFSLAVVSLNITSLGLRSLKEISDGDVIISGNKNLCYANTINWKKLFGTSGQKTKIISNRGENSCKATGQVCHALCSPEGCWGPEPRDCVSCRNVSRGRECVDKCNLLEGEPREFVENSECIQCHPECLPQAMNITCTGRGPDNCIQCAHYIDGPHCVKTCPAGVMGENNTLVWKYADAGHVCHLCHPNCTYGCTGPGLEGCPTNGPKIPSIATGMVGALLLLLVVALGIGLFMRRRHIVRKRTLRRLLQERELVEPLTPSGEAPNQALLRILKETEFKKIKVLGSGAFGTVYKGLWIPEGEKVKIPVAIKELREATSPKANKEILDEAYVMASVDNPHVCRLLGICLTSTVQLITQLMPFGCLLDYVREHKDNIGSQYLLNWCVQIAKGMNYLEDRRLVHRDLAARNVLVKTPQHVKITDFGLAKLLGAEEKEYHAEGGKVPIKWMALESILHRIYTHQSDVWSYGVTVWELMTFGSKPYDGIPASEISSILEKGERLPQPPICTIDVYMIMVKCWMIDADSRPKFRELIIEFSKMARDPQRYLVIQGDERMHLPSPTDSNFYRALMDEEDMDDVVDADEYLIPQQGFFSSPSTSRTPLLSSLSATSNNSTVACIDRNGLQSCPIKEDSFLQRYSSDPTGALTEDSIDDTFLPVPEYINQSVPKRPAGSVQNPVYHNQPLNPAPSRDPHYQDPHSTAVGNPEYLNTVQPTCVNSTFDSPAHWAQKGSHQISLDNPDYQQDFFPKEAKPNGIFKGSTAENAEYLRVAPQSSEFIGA
Chain of Cytochrome P450 3A4 (P08684 whole entry): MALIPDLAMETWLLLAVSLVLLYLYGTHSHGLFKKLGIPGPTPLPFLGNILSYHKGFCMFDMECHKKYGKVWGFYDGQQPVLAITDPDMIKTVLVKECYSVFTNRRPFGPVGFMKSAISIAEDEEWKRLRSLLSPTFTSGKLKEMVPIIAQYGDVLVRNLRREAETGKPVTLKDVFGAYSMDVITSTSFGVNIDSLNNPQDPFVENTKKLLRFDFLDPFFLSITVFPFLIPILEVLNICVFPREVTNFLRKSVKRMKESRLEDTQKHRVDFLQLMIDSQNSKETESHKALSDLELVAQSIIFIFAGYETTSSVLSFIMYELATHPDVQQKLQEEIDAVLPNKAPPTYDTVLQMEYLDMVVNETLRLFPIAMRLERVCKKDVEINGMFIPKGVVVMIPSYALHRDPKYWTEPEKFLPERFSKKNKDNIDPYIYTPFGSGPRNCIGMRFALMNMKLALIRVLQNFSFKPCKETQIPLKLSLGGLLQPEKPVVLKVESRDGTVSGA
Chain of Cytochrome P450 2D6 (P10635 whole entry): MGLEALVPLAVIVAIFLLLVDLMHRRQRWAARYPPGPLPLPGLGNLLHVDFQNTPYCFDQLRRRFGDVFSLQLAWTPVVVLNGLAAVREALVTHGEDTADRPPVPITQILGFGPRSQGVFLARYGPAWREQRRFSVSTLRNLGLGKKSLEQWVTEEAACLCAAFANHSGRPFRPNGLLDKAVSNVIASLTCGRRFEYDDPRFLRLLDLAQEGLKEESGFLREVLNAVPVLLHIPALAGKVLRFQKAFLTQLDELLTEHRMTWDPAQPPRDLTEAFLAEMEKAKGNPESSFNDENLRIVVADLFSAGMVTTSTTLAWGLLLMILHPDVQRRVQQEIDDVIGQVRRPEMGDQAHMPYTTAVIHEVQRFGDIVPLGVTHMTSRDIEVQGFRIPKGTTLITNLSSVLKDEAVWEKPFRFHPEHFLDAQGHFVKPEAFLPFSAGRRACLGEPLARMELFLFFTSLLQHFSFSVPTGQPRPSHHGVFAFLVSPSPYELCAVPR
Chain of Epidermal growth factor receptor (Homo sapiens), P00533 [T790M] (P00533 whole entry T790M): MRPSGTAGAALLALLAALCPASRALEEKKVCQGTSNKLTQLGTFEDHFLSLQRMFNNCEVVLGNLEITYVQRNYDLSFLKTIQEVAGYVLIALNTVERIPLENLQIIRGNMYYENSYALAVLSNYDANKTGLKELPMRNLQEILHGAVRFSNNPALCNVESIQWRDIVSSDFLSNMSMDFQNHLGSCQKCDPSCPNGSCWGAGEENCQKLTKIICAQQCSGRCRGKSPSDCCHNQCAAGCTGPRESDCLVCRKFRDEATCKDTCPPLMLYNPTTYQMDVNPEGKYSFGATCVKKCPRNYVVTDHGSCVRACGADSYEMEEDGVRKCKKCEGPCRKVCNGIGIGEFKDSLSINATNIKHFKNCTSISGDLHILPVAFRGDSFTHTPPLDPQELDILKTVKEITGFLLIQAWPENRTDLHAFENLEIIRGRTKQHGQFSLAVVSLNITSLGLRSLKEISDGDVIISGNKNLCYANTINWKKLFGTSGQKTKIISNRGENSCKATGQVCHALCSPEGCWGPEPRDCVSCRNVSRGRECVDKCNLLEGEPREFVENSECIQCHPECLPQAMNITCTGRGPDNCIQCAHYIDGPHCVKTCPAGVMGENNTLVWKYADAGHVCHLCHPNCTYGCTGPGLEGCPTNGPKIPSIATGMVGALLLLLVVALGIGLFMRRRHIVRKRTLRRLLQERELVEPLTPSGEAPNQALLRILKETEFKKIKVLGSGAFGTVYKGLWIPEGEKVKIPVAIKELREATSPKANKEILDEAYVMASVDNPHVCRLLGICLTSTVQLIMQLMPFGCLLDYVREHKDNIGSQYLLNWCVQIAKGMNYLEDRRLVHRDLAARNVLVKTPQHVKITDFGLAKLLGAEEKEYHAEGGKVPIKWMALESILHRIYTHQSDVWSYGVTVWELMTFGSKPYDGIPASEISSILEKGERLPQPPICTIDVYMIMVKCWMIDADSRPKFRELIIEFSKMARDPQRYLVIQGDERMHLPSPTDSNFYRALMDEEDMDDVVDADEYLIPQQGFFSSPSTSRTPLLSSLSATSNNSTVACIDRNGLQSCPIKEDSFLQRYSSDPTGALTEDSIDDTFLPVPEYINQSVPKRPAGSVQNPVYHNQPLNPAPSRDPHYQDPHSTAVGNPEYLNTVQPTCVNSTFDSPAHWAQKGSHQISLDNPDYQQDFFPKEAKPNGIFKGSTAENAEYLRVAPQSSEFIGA
Chain of Cytochrome P450 2C9 (P11712 whole entry): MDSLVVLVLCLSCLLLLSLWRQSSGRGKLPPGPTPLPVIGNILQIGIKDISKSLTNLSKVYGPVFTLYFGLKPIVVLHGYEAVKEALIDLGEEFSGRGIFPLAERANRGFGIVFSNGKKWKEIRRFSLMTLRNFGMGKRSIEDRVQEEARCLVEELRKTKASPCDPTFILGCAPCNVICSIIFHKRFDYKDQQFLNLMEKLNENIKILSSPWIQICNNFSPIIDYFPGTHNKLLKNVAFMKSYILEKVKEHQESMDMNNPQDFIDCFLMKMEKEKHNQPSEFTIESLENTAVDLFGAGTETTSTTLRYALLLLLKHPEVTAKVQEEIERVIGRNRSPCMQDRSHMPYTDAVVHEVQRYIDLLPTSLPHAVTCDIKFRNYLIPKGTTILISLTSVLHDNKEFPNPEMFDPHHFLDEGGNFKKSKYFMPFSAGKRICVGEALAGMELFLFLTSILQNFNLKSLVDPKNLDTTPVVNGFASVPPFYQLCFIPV
Chain of Voltage-gated inwardly rectifying potassium channel KCNH2 (Q12809 whole entry): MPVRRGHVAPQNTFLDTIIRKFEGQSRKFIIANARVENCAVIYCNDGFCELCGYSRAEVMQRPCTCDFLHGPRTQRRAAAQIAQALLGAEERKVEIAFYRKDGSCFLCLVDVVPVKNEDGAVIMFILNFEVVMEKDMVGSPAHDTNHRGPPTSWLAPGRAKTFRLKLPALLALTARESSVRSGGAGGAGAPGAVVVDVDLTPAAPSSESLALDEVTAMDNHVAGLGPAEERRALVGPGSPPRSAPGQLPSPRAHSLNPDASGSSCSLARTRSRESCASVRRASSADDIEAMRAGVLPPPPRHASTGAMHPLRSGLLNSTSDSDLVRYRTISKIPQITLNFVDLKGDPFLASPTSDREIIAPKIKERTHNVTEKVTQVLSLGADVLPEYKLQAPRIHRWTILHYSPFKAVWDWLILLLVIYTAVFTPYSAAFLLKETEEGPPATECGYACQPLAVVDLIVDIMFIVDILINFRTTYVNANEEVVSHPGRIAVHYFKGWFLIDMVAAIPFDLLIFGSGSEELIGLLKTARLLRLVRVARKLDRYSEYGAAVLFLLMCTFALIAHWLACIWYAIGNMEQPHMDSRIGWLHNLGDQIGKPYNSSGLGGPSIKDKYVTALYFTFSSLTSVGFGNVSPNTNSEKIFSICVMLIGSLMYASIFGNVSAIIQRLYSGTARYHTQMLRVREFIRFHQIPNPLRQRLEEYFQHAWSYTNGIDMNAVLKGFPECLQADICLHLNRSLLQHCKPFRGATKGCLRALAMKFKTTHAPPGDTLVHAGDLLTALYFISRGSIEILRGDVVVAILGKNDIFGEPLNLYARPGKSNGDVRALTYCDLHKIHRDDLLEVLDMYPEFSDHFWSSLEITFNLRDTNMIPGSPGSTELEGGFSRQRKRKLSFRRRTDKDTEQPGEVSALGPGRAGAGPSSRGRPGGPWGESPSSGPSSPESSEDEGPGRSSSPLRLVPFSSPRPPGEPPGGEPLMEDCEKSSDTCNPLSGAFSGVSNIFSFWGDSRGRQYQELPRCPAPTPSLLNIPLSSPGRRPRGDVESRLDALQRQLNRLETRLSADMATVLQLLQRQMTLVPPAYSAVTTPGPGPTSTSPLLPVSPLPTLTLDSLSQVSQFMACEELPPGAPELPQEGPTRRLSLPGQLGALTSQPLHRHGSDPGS

As for `COc1cc2ncnc(Nc3ccc(F)c(Cl)c3)c2cc1OCCCN1CCOCC1` [GEFITINIB], the Activity entry in the series on Mus musculus [1] and in the series with Mus musculus [2] was “Non-toxic” throughout.

Take `Fc1ccc(Nc2ncnc3cc4c(cc23)NCCO4)cc1Cl`: the Ratio IC50 in series [3] came out at 20000. Besides, the negative logarithm of the IC50 (pIC50) in series [4] was 8.89.

In the case of `CN(C)C/C=C/C(=O)N1CCOc2cc3ncnc(Nc4ccc(OCc5cccc(F)c5)c(Cl)c4)c3cc21`, the inhibition result in series [5] was “Active”. The negative-log IC50 (pIC50) is < 5.00 on Cytochrome P450 3A4; < 5.00 on Cytochrome P450 2C9; < 5.00 on Cytochrome P450 2D6; < 5.00 on Cytochrome P450 1A2; < 5.00 in the series on K562; 5.21 in the series with SW-620. In addition, the pIC50 in the series on A549 was < 5.00.

Consider `CN(C)C/C=C/C(=O)N1CCOc2cc3ncnc(Nc4ccc(F)c(Cl)c4)c3cc21`, for which the inhibition entry in series [5] and in [16] was “Active” each time. Further, the Activity entry with Mus musculus [1] and in the series on Mus musculus [2] was “Non-toxic” each time. The inhibition in vivo at 200 mg/kg/day with A-431 was 66.8%. The molecule further displayed a F in the series with Mus musculus [6] of 26.1%. For the same molecule, the peak concentration (Cmax) in series [7] came to 360 nM; in series [8] it was 290 nM. The Tmax was 0.75 h in series [9] and 2 min in [10]. Moreover, the half-life in series [11] was determined as 9.13 h; in series [13] it was 12.7 h. For the same molecule, the exposure (AUC) is 133 µM·min in the series with Mus musculus [12] and 25.4 µM·min with Mus musculus [14]. For the same molecule, the negative-log IC50 (pIC50) (at Cytochrome P450 3A4; on Cytochrome P450 2C9; at Cytochrome P450 2D6; at Cytochrome P450 1A2; in the series on K562; in [15]) was < 5.00 throughout. Besides, the pIC50 is 4.60 in the series with SW-620 and < 5.00 in the series on A549.

For the origin of these results see ChEMBL document CHEMBL2440024, “Design, Synthesis, and Biological Evaluation of Novel Conformationally Constrained Inhibitors Targeting EGFR” (ACS Med Chem Lett, 2013).
